Results published in ChEMBL document CHEMBL4371003, “Discovery of Novel Dual Mechanism of Action Src Signaling and Tubulin Polymerization Inhibitors (KX2-391 and KX2-361)” (J Med Chem, 2018).
Blank lines part the entries; values can stand above or below the molecule they belong to.

Columns and labels:
[1] = test system: HT-29; test: Antiproliferative activity against human HT-29 cells in presence of 1.5% FCS by BrdU incorporation assay; assay type: functional, cell-based
[2] = Oral bioavailability in mouse; assay type: ADME, organism-based; conditions: in vivo
[3] = test system: HT-29; test: Antiproliferative activity against human HT-29 cells; assay type: functional
[4] = Antiproliferative activity against human PC3MLN4 cells; assay type: functional
[5] = test system: MOLT-4; test: Antiproliferative activity against human MOLT4 cells; assay type: functional
[6] = test system: Jurkat; test: Antiproliferative activity against human Jurkat cells; assay type: functional
[7] = test system: NCI-H460; test: Antiproliferative activity against human H460 cells; assay type: functional; conditions: for GI50: Homo sapiens, NCI-H460
[8] = test system: NCI-H226; test: Antiproliferative activity against human NCI-H226 cells; assay type: functional; conditions: for GI50: Homo sapiens, NCI-H226
[9] = test system: SW-620; test: Antiproliferative activity against human SW620 cells; assay type: functional; conditions: for GI50: Homo sapiens, SW-620
[10] = test system: SW1088; test: Antiproliferative activity against human SW1088 cells; assay type: functional
[11] = Ratio of AUC in brain to plasma of mouse at 20 mg/kg, po; assay type: ADME, organism-based; conditions: brain and plasma, read-out: Ratio AUC
[12] = Oral bioavailability in mouse at 20 mg/kg; assay type: ADME, organism-based; conditions: in vivo
[13] = target: Proto-oncogene tyrosine-protein kinase Src (Mus musculus, UniProt P05480); test: Inhibition of Src autophosphorylation in mouse GL261 cells; assay type: cell-based
Proto-oncogene tyrosine-protein kinase Src (Mus musculus, UniProt P05480), sequence (P05480 2-535 limits assumed): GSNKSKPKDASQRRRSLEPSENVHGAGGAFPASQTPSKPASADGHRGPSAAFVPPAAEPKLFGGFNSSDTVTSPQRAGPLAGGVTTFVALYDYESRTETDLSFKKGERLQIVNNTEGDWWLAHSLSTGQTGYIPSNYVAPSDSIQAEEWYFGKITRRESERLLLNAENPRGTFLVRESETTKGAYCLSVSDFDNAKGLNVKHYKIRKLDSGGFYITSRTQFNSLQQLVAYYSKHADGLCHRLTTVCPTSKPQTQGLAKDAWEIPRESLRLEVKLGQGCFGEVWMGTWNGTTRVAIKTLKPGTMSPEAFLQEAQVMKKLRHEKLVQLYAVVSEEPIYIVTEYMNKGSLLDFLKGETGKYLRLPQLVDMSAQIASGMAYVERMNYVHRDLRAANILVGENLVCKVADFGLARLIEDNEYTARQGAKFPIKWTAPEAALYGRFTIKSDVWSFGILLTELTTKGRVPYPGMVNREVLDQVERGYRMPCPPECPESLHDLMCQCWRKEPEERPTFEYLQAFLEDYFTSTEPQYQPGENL

[14] = target: T1, Proto-oncogene tyrosine-protein kinase Src (Homo sapiens, UniProt P12931); test: Inhibition of Src (unknown origin)
T1 sequence (P12931 2-536 limits assumed): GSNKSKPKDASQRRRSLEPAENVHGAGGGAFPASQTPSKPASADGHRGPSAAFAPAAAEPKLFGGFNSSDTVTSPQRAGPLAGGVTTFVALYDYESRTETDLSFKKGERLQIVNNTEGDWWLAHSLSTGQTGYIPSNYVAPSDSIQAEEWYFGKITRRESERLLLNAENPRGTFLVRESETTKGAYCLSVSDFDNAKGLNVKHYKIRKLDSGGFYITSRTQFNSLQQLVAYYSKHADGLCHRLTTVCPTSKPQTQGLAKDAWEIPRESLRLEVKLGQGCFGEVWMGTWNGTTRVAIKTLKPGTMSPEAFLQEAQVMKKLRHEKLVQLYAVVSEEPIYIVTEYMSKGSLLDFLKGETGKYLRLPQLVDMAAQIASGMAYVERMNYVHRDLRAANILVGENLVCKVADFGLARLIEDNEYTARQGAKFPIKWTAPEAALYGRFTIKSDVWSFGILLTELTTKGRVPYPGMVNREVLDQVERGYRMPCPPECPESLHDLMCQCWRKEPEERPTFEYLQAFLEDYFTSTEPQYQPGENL

[15] = test system: Daoy; test: Antiproliferative activity against human DaOY cells; assay type: functional
[16] = test system: SK-N-MC; test: Antiproliferative activity against human SK-N-MC cells; assay type: functional
[17] = test system: LN-18; test: Antiproliferative activity against human LN18 cells; assay type: functional
[18] = test system: SK-N-FI; test: Antiproliferative activity against human SK-N-FI cells; assay type: functional
[19] = test system: U-87 MG; test: Antiproliferative activity against human U87 cells; assay type: functional, U-87MG ATCC
[20] = test system: T98G; test: Antiproliferative activity against human T98G cells; assay type: functional
[21] = test system: U-118-MG; test: Antiproliferative activity against human U118MG cells; assay type: functional
[22] = test system: U138-MG; test: Antiproliferative activity against human U138MG cells; assay type: functional
[23] = Antiproliferative activity against human U373 cells; assay type: functional, U-373MG ATCC; conditions: U373 MG
[24] = Half life in mouse; assay type: ADME, organism-based; conditions: in vivo
[25] = test system: GL261; test: Antitumor activity against mouse GL261 cells implanted in mouse assessed as incidence of long term survival (>100 days) at 30 mg/kg, po qd relative to control; assay type: functional
[26] = test system: GL261 (Mus musculus); test: Antiproliferative activity against mouse GL261 cells
[27] = test system: MES-SA/Dx5; test: Antiproliferative activity against human MES-SA/Dx5 cells; assay type: functional
[28] = test system: NCI/ADR-RES; test: Antiproliferative activity against human NCI/ADR-RES cells; assay type: functional
[29] = test system: HT-29; test: Antiproliferative activity against human HT-29 cells in presence of 0.5% FCS; assay type: functional, cell-based
[30] = species: Homo sapiens; test: Inhibition of SRC 527F mutant (unknown origin) expressed in mouse SYF cells assessed as inhibition of cell growth in presence of 10% FCS; assay type: cell-based
[31] = species: Homo sapiens; test: Inhibition of SRC 527F mutant (unknown origin) expressed in mouse SYF cells assessed as inhibition of cell growth in presence of 2% FCS; assay type: cell-based
[32] = target: T1, Proto-oncogene tyrosine-protein kinase Src; test: Inhibition of human c-SRC expressed in mouse NIH/3T3 cells assessed as reduction in cell growth; assay type: cell-based
[33] = target: Bcr/Abl fusion protein (Homo sapiens, UniProt P00519); test: Inhibition of BCR/ABL (unknown origin); assay type: protein assay
Bcr/Abl fusion protein, sequence (P00519 whole entry, the tested form may be a part): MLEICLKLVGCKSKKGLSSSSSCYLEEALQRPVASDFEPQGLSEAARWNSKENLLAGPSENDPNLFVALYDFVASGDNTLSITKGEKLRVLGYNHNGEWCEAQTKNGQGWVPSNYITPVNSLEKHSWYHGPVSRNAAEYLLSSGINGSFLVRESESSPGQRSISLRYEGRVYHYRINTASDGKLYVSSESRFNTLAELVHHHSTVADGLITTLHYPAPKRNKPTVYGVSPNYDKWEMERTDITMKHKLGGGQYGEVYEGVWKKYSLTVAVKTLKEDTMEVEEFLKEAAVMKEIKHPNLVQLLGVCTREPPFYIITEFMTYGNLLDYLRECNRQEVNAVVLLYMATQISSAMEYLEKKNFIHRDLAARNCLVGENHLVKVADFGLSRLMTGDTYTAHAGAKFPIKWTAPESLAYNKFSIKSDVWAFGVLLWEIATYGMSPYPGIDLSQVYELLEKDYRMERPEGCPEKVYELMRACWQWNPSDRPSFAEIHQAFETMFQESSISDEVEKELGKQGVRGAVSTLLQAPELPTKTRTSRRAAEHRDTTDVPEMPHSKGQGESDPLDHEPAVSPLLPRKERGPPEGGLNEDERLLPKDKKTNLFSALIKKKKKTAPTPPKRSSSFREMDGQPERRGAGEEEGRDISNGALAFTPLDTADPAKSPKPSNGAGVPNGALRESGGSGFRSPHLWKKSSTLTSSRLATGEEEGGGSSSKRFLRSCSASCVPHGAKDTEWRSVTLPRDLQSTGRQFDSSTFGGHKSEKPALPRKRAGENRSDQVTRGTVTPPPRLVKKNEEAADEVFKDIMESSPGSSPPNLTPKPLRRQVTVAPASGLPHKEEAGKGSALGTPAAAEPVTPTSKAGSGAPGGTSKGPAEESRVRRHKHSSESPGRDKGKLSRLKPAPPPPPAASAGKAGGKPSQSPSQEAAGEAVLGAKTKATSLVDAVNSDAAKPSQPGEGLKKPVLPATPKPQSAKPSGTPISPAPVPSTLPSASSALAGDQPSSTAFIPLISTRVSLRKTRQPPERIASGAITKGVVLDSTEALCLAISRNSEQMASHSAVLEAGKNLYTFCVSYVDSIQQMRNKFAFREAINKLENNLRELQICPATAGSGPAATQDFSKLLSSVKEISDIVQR
Bcr/Abl fusion protein, sequence (P11274 whole entry, further chain, the tested form may be a part): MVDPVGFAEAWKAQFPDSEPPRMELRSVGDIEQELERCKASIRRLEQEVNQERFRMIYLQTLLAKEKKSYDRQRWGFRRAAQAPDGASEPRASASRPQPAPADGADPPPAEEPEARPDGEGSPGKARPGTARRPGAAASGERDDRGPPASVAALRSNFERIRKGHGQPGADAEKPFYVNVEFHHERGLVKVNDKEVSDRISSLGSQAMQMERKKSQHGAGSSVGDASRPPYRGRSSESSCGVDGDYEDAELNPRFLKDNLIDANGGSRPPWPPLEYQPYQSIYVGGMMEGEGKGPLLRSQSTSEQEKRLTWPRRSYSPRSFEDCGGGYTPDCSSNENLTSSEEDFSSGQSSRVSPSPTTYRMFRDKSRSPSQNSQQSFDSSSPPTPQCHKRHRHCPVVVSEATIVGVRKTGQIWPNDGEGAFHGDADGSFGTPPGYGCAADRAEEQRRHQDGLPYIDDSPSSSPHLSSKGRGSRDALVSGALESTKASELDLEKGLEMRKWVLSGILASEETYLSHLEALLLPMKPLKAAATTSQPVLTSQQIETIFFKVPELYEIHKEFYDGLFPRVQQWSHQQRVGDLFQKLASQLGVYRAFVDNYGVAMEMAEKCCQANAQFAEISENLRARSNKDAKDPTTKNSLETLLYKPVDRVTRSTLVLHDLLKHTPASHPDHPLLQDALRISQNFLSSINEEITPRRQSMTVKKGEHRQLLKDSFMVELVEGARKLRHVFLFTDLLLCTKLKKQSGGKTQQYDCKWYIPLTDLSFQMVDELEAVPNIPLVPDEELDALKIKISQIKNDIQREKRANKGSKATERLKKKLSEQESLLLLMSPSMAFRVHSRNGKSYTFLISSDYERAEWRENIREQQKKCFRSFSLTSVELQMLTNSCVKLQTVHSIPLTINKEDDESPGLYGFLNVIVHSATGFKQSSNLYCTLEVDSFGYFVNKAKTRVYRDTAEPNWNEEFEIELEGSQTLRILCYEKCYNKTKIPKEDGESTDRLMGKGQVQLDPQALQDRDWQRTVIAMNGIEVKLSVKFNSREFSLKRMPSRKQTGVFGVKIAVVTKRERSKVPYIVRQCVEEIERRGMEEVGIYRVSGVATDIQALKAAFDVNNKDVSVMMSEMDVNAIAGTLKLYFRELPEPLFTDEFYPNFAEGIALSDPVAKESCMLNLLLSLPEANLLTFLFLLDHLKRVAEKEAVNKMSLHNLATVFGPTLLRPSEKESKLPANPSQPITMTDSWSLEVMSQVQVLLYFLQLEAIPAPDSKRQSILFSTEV

[34] = test system: SK-OV-3; test: Antiproliferative activity against human SKOV3 cells; assay type: functional
[35] = Antiproliferative activity against human PC3MM2 cells; assay type: functional
[36] = test system: L3.6pl; test: Antiproliferative activity against human L3.6PL cells; assay type: functional
[37] = test system: MDA-MB-231; test: Antiproliferative activity against human MDA-MB-231 cells; assay type: functional
[38] = test system: A549; test: Antiproliferative activity against human A549 cells; assay type: functional
[39] = test system: Huh-7; test: Antiproliferative activity against human HuH7 cells; assay type: functional
[40] = test system: 769-P; test: Antiproliferative activity against human 769-P cells; assay type: functional
[41] = test system: K562; test: Antiproliferative activity against human K562 cells; assay type: functional
[42] = test system: K-562R; test: Antiproliferative activity against human K562R cells; assay type: functional
[43] = test system: CCRF-HSB-2; test: Antiproliferative activity against human CCRF-HSB2 cells; assay type: functional
[44] = test system: KG-1; test: Antiproliferative activity against human KG1 cells; assay type: functional
[45] = test system: RPMI-8226; test: Antiproliferative activity against human RPMI8226 cells; assay type: functional
[46] = test system: RL; test: Antiproliferative activity against human RL cells; assay type: functional
[47] = test system: HCT-116; test: Antiproliferative activity against human HCT116 cells; assay type: functional
[48] = Ratio of AUC in brain to plasma of mouse at 10 mg/kg, po; assay type: ADME, organism-based; conditions: brain and plasma, read-out: Ratio AUC
[49] = Drug uptake in mouse brain at 10 mg/kg, po relative to peripheral drug level; assay type: ADME, organism-based
Summary of the method: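 Mice dosed orally at 10 mg/kg; brain and plasma exposure measured as AUC and expressed as brain-to-plasma AUC ratio.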

[50] = Half life in po dosed mouse; assay type: ADME, organism-based; conditions: in vivo
[51] = Half life in rat; assay type: ADME; conditions: in vivo
[52] = Half life in dog; assay type: ADME, Canis lupus familiaris; conditions: in vivo
[53] = Drug absorption in po dosed rat; assay type: ADME, organism-based; conditions: in vivo, read-out: Drug absorption
[54] = Drug absorption in po dosed dog; assay type: ADME, organism-based, Canis lupus familiaris; conditions: in vivo, read-out: Drug absorption
[55] = Ratio of AUC in tumor to plasma of mouse xenografted with human HT-29 cells at 5 mg/kg, po; assay type: ADME, organism-based; conditions: tumor and plasma, read-out: Ratio AUC
[56] = Cmax in solid tumor patient at 40 mg, po during phase 1 clinical trial; assay type: ADME, organism-based; parameters: dose 40 mg, route oral; conditions: human, in vivo
Summary of the method: (§1)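 Phase 1 trial in late-stage solid tumor patients: continuous twice-daily oral dosing, first in 4-week cycles of 3 weeks on and 1 week off, later without the off week. Plasma PK (Cmax, Tmax, half-life, Vz/F) recorded at each dose level; Cmax given in ng/ml and nM.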

[57] = Tmax in solid tumor patient at 40 mg, po during phase 1 clinical trial; assay type: ADME, organism-based; conditions: human, in vivo
[58] = Half life in solid tumor patient at 40 mg, po during phase 1 clinical trial; assay type: ADME, organism-based; conditions: human, in vivo
[59] = Apparent volume of distribution in solid tumor patient at 40 mg, po during phase 1 clinical trial; assay type: ADME, organism-based; conditions: human, in vivo, read-out: Vz/F; summary of the method: as §1
[60] = Cmax in solid tumor patient at 80 mg, po BID during phase 1 clinical trial; assay type: ADME, organism-based; parameters: dose 80 mg, route oral; conditions: human, in vivo; summary of the method: as §1
[61] = Cmax in solid tumor patient at 50 mg, po BID measured during first monthly cycle during phase 1 clinical trial; assay type: ADME, organism-based; parameters: dose 50 mg, route oral; conditions: human, in vivo; summary of the method: as §1
[62] = Cmax in CRPC patient at 40 mg, po BID during phase 2 trial by LC-MS analysis; assay type: ADME, organism-based; parameters: dose 40 mg, route oral; conditions: human, in vivo
[63] = Cmax in AML patient at 120 mg, po qd; assay type: ADME, organism-based; parameters: dose 120 mg, route oral; conditions: human, in vivo
Summary of the method: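 Phase 1b study in elderly advanced AML patients with repeated once-daily oral dosing; plasma and bone-marrow drug concentrations measured.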

[64] = Half life in AML patient at 120 mg, po qd; assay type: ADME, organism-based; conditions: human, in vivo
[65] = target: Tyrosine-protein kinase Lyn (Homo sapiens, UniProt P07948); test: Inhibition of LYN (unknown origin)
Tyrosine-protein kinase Lyn, sequence (P07948 whole entry): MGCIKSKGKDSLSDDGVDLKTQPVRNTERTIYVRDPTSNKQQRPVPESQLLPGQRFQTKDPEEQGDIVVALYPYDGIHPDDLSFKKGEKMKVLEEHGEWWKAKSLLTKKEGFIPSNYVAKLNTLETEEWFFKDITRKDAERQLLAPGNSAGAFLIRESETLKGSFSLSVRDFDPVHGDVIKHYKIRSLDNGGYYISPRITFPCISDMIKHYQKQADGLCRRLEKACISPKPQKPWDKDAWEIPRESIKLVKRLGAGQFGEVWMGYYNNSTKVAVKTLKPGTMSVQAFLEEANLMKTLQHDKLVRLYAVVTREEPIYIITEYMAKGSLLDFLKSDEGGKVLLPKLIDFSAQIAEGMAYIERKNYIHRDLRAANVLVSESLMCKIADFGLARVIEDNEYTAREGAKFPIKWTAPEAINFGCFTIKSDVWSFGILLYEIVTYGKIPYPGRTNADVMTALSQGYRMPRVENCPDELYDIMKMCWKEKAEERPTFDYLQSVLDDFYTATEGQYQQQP

[66] = target: BCR/ABL1 (Mus musculus) (UniProt P00520+Q6PAJ1); conditions: Homo sapiens
[67] = test system: Bcr/Abl fusion protein (Homo sapiens), P00519+P11274 [E255K]
[68] = test system: Bcr/Abl fusion protein (Homo sapiens), P00519+P11274 [T315I]; conditions: Mus musculus

Structure (SMILES): O=C(Cc1ccc(-c2ccccc2)cn1)NCc1cccc(F)c1
IC50 [1]: 338 nM
bioavailability [2]: 4%

Structure (SMILES): C#CCCCN(CCOc1ccc(-c2ccc(CC(=O)NCc3ccccc3)nc2)cc1)C(=O)c1ccc(C(=O)c2ccccc2)cc1
GI50 [3]: 28 nM
GI50 [4]: 45 nM

Structure (SMILES): O=C(Cc1ccc(-c2ccc(N3CCOCC3)cc2)cn1)NCc1cccc(F)c1 [KX2-361]
bioavailability [2]: 40%
Kp [11]: 1.16
bioavailability [12]: 40%
IC50 [13]: 60 nM
IC50 [14]: 67000 nM
GI50 [15]: 16 nM
GI50 [16]: 8 nM
GI50 [10]: 26 nM
GI50 [17]: 2.9 nM
GI50 [18]: 11 nM
GI50 [19]: 76 nM
GI50 [20]: 14 nM
GI50 [21]: 29 nM
GI50 [22]: 51 nM
GI50 [23]: 54 nM
half-life [24]: 2.5 h
Activity [25]: 30%
GI50 [26]: 57 nM

Structure (SMILES): CC(=O)O[C@H]1C(=O)[C@@]2(C)[C@H]([C@H](OC(=O)c3ccccc3)[C@]3(O)C[C@H](OC(=O)[C@H](O)[C@@H](NC(=O)c4ccccc4)c4ccccc4)C(C)=C1C3(C)C)[C@]1(OC(C)=O)CO[C@@H]1C[C@@H]2O [PACLITAXEL]
GI50 [27]: 1800 nM
GI50 [28]: 5940 nM

Continued, in another order:

GI50 [5]: 644 nM
GI50 [6]: 8 nM
GI50 [7]: 90 nM
GI50 [8]: 163 nM
GI90 [9]: 2940 nM
GI50 [9]: 2420 nM
GI50 [10]: 898 nM
Structure (SMILES): Cc1nc(Nc2ncc(C(=O)Nc3c(C)cccc3Cl)s2)cc(N2CCN(CCO)CC2)n1.O [DASATINIB]

IC50 [1]: 23 nM
bioavailability [2]: 49%
IC50 [29]: 5 nM
GI50 [32]: 20 nM
GI50 [3]: 25 nM
IC50 [33]: 100 to 200 nM
GI50 [34]: 10 nM
GI50 [37]: 20 nM
GI50 [38]: 9 nM
GI50 [39]: 9 nM
GI50 [41]: 13 nM
GI50 [42]: 0.64 nM
GI50 [5]: 13 nM
GI50 [43]: 12 nM
GI50 [6]: 10 nM
GI50 [45]: 40 nM
GI90 [7]: 162 nM
GI50 [7]: 51 nM
GI90 [8]: 490 nM
GI50 [8]: 98 nM
GI90 [47]: 195 nM
GI50 ([47]; Homo sapiens, HCT-116): 31 nM
GI90 [9]: 903 nM
GI50 [9]: 109 nM
Kp [48]: 0.42
Drug uptake [49]: 42%
IC50 [14]: 46000 nM
half-life [50]: 1 h
half-life [51]: 2 h
half-life [52]: 8 h
Fa [53]: 50 to 90%
Fa [54]: 50 to 90%
Kp [55]: 1.52
Cmax [56]: 80 ng/mL
Tmax [57]: 1 h
half-life [58]: 4 h
Vd/F [59]: 681 L
Cmax [60]: 273 ng/mL
Cmax [61]: 231 ng/mL
Cmax [62]: 61 ng/mL
Cmax [63]: 218 ng/mL
half-life [64]: 2.2 h
IC50 [65]: 100 to 200 nM
GI50 [66]: 85 nM
GI50 [67]: 80 nM
GI50 [68]: 35 nM
Structure (SMILES): O=C(Cc1ccc(-c2ccc(OCCN3CCOCC3)cc2)cn1)NCc1ccccc1 [TIRBANIBULIN]
GI50 [30]: 123 nM
GI50 [31]: 23 nM
GI50 [35]: 9 nM
GI50 [36]: 25 nM
GI50 [40]: 45 nM
GI50 [44]: 16 nM
GI50 [46]: 19 nM
GI50 [27]: 34 nM
GI50 [28]: 56 nM
GI50 [4]: 40 nM
